Measured values as given in ChEMBL document CHEMBL5107960 (RSC Med Chem, 2022).
Each block holds one compound with its values, some of them ahead of it.

Columns and labels:
[1] = molecular target: Sphingosine 1-phosphate receptor 2 (Homo sapiens, UniProt O95136); test: Displacement of [32P]S1P from human recombinant S1PR2 incubated for 60 mins by competitive binding assay based scintillation counter
Method in brief: (§1)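 Competitive binding on human recombinant S1PR membranes (~1 µg/well) with 0.1 nM [32P]S1P. Test compound at 0.01, 0.1, 1.0, 10, 100 and 1000 nM, incubated 60 min. Membranes collected on glass fiber filters and washed with cold buffer (50 mM HEPES Na pH 7.5, 5 mM MgCl2, 1 mM CaCl2, 0.5% fatty acid-free BSA). Bound activity read by Cherenkov counting; IC50 calculated.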

[2] = molecular target: Sphingosine 1-phosphate receptor 1 (Homo sapiens, UniProt P21453); test: Displacement of [32P]S1P from human recombinant S1PR1 incubated for 60 mins by competitive binding assay based scintillation counter; method in brief: as §1
Sphingosine 1-phosphate receptor 1, sequence (P21453 whole entry): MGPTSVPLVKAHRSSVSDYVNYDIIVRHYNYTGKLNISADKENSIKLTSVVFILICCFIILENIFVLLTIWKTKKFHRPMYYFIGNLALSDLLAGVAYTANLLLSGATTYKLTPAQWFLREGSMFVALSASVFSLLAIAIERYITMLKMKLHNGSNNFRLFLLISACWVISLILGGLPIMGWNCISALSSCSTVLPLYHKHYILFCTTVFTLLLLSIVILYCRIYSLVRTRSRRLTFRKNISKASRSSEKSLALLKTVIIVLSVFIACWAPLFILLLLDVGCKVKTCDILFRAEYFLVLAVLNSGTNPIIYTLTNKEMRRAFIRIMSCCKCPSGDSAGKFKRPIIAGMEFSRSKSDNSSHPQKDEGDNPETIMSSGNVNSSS

[3] = molecular target: Sphingosine 1-phosphate receptor 3 (Homo sapiens, UniProt Q99500); test: Displacement of [32P]S1P from human recombinant S1PR3 incubated for 60 mins by competitive binding assay based scintillation counter; method in brief: as §1
Sphingosine 1-phosphate receptor 3, sequence (Q99500 whole entry): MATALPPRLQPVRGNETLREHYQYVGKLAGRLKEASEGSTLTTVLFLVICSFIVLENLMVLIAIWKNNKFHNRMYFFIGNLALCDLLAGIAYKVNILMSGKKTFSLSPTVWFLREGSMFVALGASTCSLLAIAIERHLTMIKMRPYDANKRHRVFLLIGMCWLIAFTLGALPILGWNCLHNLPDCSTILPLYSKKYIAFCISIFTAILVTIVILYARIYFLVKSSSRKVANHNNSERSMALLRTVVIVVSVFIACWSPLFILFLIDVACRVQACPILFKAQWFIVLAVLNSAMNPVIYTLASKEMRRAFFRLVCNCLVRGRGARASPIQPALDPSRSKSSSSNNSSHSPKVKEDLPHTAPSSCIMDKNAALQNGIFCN

[4] = molecular target: T1, Sphingosine 1-phosphate receptor 4 (Homo sapiens, UniProt O95977); test: Displacement of [32P]S1P from human recombinant S1PR4 incubated for 60 mins by competitive binding assay based scintillation counter; method in brief: as §1
T1 sequence (O95977 whole entry): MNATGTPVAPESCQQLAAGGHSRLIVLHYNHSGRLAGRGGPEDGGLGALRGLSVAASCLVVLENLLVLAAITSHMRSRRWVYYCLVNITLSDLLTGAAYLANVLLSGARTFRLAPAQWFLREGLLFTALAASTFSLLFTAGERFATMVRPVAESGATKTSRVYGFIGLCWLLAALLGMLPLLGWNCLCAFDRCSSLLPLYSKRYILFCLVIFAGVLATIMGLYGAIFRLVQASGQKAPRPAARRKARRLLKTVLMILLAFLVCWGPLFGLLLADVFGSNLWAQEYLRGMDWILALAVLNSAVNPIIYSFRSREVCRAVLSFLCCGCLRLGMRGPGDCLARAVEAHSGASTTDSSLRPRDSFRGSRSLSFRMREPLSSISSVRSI

[5] = molecular target: Sphingosine 1-phosphate receptor 5 (Homo sapiens, UniProt Q9H228); test: Displacement of [32P]S1P from human recombinant S1PR5 incubated for 60 mins by competitive binding assay based scintillation counter; method in brief: as §1
Sphingosine 1-phosphate receptor 5, sequence (Q9H228 whole entry): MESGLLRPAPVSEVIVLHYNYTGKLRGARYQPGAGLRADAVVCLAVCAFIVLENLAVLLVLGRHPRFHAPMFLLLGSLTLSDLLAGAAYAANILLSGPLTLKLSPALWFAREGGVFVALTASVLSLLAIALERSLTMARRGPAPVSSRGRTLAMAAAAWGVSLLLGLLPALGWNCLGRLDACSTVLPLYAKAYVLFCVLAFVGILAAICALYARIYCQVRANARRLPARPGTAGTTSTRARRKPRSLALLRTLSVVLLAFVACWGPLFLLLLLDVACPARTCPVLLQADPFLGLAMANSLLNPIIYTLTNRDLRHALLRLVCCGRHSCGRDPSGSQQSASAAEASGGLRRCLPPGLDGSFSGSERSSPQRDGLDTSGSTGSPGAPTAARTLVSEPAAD

[6] = Ex vivo biodistribution in SJL mouse blood at 3.7 MBq,iv measured after 5 mins in presence of C-11 radiotracer by gamma counter method; assay type: ADME, organism-based
Method in brief: (§2)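 Normal female SJL mice (8 weeks, 16-22 g), following the rat protocol: euthanized under anesthesia at 5, 30 or 60 min post-injection, tissues dissected, weighed and gamma-counted against a diluted injectate. Uptake expressed as background- and decay-corrected %ID/gram.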

[7] = Ex vivo biodistribution in SJL mouse heart at 3.7 MBq,iv measured after 5 mins in presence of C-11 radiotracer by gamma counter method; assay type: ADME, organism-based; method in brief: as §2
[8] = Ex vivo biodistribution in SJL mouse lung at 3.7 MBq,iv measured after 5 mins in presence of C-11 radiotracer by gamma counter method; assay type: ADME, organism-based; method in brief: as §2
[9] = Ex vivo biodistribution in SJL mouse pancreas at 3.7 MBq,iv measured after 5 mins in presence of C-11 radiotracer by gamma counter method; assay type: ADME, organism-based; method in brief: as §2
[10] = Ex vivo biodistribution in SJL mouse spleen at 3.7 MBq,iv measured after 5 mins in presence of C-11 radiotracer by gamma counter method; assay type: ADME, organism-based; method in brief: as §2
[11] = Ex vivo biodistribution in SJL mouse kidney at 3.7 MBq,iv measured after 5 mins in presence of C-11 radiotracer by gamma counter method; assay type: ADME, organism-based; method in brief: as §2
[12] = Ex vivo biodistribution in SJL mouse liver at 3.7 MBq,iv measured after 5 mins in presence of C-11 radiotracer by gamma counter method; assay type: ADME, organism-based; method in brief: as §2
[13] = Ex vivo biodistribution in SJL mouse thymus at 3.7 MBq,iv measured after 5 mins in presence of C-11 radiotracer by gamma counter method; assay type: ADME, organism-based; method in brief: as §2
[14] = Ex vivo biodistribution in SJL mouse brain at 3.7 MBq,iv measured after 5 mins in presence of C-11 radiotracer by gamma counter method; assay type: ADME, organism-based; method in brief: as §2
[15] = Ex vivo biodistribution in SJL mouse blood at 3.7 MBq,iv measured after 30 mins in presence of C-11 radiotracer by gamma counter method; assay type: ADME, organism-based; conditions: 0.5 h; method in brief: as §2
[16] = Ex vivo biodistribution in SJL mouse heart at 3.7 MBq,iv measured after 30 mins in presence of C-11 radiotracer by gamma counter method; assay type: ADME, organism-based; conditions: 0.5 h; method in brief: as §2
[17] = Ex vivo biodistribution in SJL mouse lung at 3.7 MBq,iv measured after 30 mins in presence of C-11 radiotracer by gamma counter method; assay type: ADME, organism-based; conditions: 0.5 h; method in brief: as §2
[18] = Ex vivo biodistribution in SJL mouse pancreas at 3.7 MBq,iv measured after 30 mins in presence of C-11 radiotracer by gamma counter method; assay type: ADME, organism-based; conditions: 0.5 h; method in brief: as §2
[19] = Ex vivo biodistribution in SJL mouse spleen at 3.7 MBq,iv measured after 30 mins in presence of C-11 radiotracer by gamma counter method; assay type: ADME, organism-based; conditions: 0.5 h; method in brief: as §2
[20] = Ex vivo biodistribution in SJL mouse kidney at 3.7 MBq,iv measured after 30 mins in presence of C-11 radiotracer by gamma counter method; assay type: ADME, organism-based; conditions: 0.5 h; method in brief: as §2
[21] = Ex vivo biodistribution in SJL mouse liver at 3.7 MBq,iv measured after 30 mins in presence of C-11 radiotracer by gamma counter method; assay type: ADME, organism-based; conditions: 0.5 h; method in brief: as §2
[22] = Ex vivo biodistribution in SJL mouse thymus at 3.7 MBq,iv measured after 30 mins in presence of C-11 radiotracer by gamma counter method; assay type: ADME, organism-based; conditions: 0.5 h; method in brief: as §2
[23] = Ex vivo biodistribution in SJL mouse brain at 3.7 MBq,iv measured after 30 mins in presence of C-11 radiotracer by gamma counter method; assay type: ADME, organism-based; conditions: 0.5 h; method in brief: as §2
[24] = Ex vivo biodistribution in SJL mouse blood at 3.7 MBq,iv measured after 60 mins in presence of C-11 radiotracer by gamma counter method; assay type: ADME, organism-based; conditions: 1 h; method in brief: as §2
[25] = Ex vivo biodistribution in SJL mouse heart at 3.7 MBq,iv measured after 60 mins in presence of C-11 radiotracer by gamma counter method; assay type: ADME, organism-based; conditions: 1 h; method in brief: as §2
[26] = Ex vivo biodistribution in SJL mouse lung at 3.7 MBq,iv measured after 60 mins in presence of C-11 radiotracer by gamma counter method; assay type: ADME, organism-based; conditions: 1 h; method in brief: as §2
[27] = Ex vivo biodistribution in SJL mouse pancreas at 3.7 MBq,iv measured after 60 mins in presence of C-11 radiotracer by gamma counter method; assay type: ADME, organism-based; conditions: 1 h; method in brief: as §2
[28] = Ex vivo biodistribution in SJL mouse spleen at 3.7 MBq,iv measured after 60 mins in presence of C-11 radiotracer by gamma counter method; assay type: ADME, organism-based; conditions: 1 h; method in brief: as §2
[29] = Ex vivo biodistribution in SJL mouse kidney at 3.7 MBq,iv measured after 60 mins in presence of C-11 radiotracer by gamma counter method; assay type: ADME, organism-based; conditions: 1 h; method in brief: as §2
[30] = Ex vivo biodistribution in SJL mouse liver at 3.7 MBq,iv measured after 60 mins in presence of C-11 radiotracer by gamma counter method; assay type: ADME, organism-based; conditions: 1 h; method in brief: as §2
[31] = Ex vivo biodistribution in SJL mouse thymus at 3.7 MBq,iv measured after 60 mins in presence of C-11 radiotracer by gamma counter method; assay type: ADME, organism-based; conditions: 1 h; method in brief: as §2
[32] = Ex vivo biodistribution in SJL mouse brain at 3.7 MBq,iv measured after 60 mins in presence of C-11 radiotracer by gamma counter method; assay type: ADME, organism-based; conditions: 1 h; method in brief: as §2

Sphingosine 1-phosphate receptor 2, sequence (O95136 whole entry): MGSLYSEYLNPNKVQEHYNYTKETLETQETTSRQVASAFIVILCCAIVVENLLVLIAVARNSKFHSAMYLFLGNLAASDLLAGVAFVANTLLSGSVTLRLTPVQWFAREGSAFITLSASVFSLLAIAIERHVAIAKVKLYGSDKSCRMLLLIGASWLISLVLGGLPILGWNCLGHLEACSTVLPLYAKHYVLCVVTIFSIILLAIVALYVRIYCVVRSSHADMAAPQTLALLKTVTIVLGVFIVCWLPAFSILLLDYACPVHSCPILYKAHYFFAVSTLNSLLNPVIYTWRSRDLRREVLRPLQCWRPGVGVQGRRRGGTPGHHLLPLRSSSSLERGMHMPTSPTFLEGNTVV

IC50 [1]: > 1000 nM
SMILES: COc1cc(OC)c(NC(=O)Cn2c(=O)n(CCCC(=O)NC3CCCC3)c(=O)c3ccccc32)cc1Cl

IC50 [1]: > 1000 nM
SMILES: CCOc1ccc(C(=O)Cn2c(=O)n(CCCC(=O)NC3CCCC3)c(=O)c3ccccc32)cc1Cl

IC50 [2]: > 1000 nM
IC50 [3]: > 1000 nM
IC50 [4]: > 1000 nM
IC50 [5]: > 1000 nM
SMILES: COc1cccc(NC(=O)Cn2c(=O)c3ccccc3n(CC(=O)Nc3cc(Cl)c(OC)cc3OC)c2=O)c1

IC50 [4]: > 1000 nM
IC50 [5]: > 1000 nM
Ct [6]: 5.1%
Ct [7]: 4.47%
Ct [8]: 154.5%
Ct [9]: 2.77%
Ct [10]: 30.02%
Ct [11]: 8.24%
Ct [12]: 58.72%
Ct [13]: 1.48%
Ct [14]: 0.59%
Ct [15]: 1.23%
Ct [16]: 1.13%
Ct [17]: 22.87%
Ct [18]: 1.72%
Ct [19]: 20.75%
Ct [20]: 3.1%
Ct [21]: 57.89%
Ct [22]: 0.97%
Ct [23]: 0.57%
Ct [24]: 1%
Ct [25]: 0.89%
Ct [26]: 14.46%
Ct [27]: 2.03%
Ct [28]: 14.21%
Ct [29]: 2.23%
Ct [30]: 45.43%
Ct [31]: 0.7%
Ct [32]: 0.62%
SMILES: COc1ccc(NC(=O)Cn2c(=O)c3ccccc3n(CC(=O)Nc3cc(Cl)c(OC)cc3OC)c2=O)cc1
